For 16 compounds, MIC results are on record in ChEMBL document CHEMBL1143736, “Synthesis and antimycobacterial activity of 4-(5-substituted-1,3,4-oxadiazol-2-yl)pyridines” (Bioorg Med Chem, 2007).

Type in all cases: functional
In assay [1] the test system is Mycobacterium tuberculosis. As to the kind of experiment: Antimycobacterial activity against streptomycin, isoniazid, rifampicin, pyrazinamide-resistant Mycobacterium tuberculosis CIBIN 234 isolates. The method in brief:
(§1)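 Modified microplate Alamar Blue assay (MABA). Inoculum came from a log-phase culture matched to McFarland 1, diluted 1:50 in Middlebrook 7H9 to 6 × 10^6 CFU/mL, and prepared just before inoculation.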

In assay [2] the test system is Mycobacterium tuberculosis. The assay is described as follows: Antimycobacterial activity against streptomycin and isoniazid-resistant Mycobacterium tuberculosis CIBIN 675 isolates. The method in brief:
as §1

Assay [3] relates to Mycobacterium tuberculosis. The assay is described as follows: Antimycobacterial activity against streptomycin, isoniazid, ethambutol-resistant Mycobacterium tuberculosis CIBIN 112 isolates. The method in brief: as §1

≈ marks a conversion by molar mass, not a printed value.

As usually defined, the MIC is the lowest concentration found to suppress growth. Low values mean greater potency, high ones weaker potency. In the case of `Cc1nnc(-c2ccncc2)o1`, the MIC in assay [1] was 49.7 µM (≈ 8.01 µg/mL); in assay [2] it was 49.7 µM; in assay [3] it was 49.7 µM (≈ 8.01 µg/mL).

Turning to `ClCc1nnc(-c2ccncc2)o1`, the MIC in assay [1] is 41 µM (≈ 8.03 µg/mL); in assay [2], 41 µM; in assay [3], 41 µM (≈ 8.03 µg/mL).

Regarding `CCCCCCCCCCCCCCCc1nnc(-c2ccncc2)o1`, the minimum inhibitory concentration (MIC) in assay [1] was 22.4 µM (≈ 8 µg/mL); in assay [2] it was 11.2 µM; in assay [3], 2.8 µM (≈ 1 µg/mL).

`c1cc(-c2nnc(-c3ccncc3)o2)ccn1`: the values for the MIC in assay [1], in assay [2] and in assay [3] were 35.7 µM (≈ 8.01 µg/mL), 35.7 µM and 35.7 µM (≈ 8.01 µg/mL), respectively.

For `CCCCCCCCCCCCCCCCCc1nnc(-c2ccncc2)o1`, the MIC in assay [1] worked out at 20.8 µM (≈ 8 µg/mL); in assay [2] it was 10.4 µM; in assay [3] it was 2.59 µM (≈ 0.999 µg/mL).

For `O=[N+]([O-])c1ccc(-c2nnc(-c3ccncc3)o2)cc1`, the MIC in assay [1] worked out at 29.9 µM (≈ 8.01 µg/mL); in assay [2], 29.9 µM; in assay [3] it was 29.9 µM (≈ 8.01 µg/mL).

As for `O=[N+]([O-])c1cc(-c2nnc(-c3ccncc3)o2)cc([N+](=O)[O-])c1`, the figures for the MIC in assay [1], in assay [2] and in assay [3] were 25.5 µM (≈ 8 µg/mL), 25.5 µM and 12.8 µM (≈ 4 µg/mL), respectively.

On to `CN(C)c1ccc(-c2nnc(-c3ccncc3)o2)cc1`, for which the MIC in assay [1] was 30 µM (≈ 8 µg/mL); in assay [2], 30 µM; in assay [3], 30 µM (≈ 8 µg/mL).

With `FC(F)(F)c1nnc(-c2ccncc2)o1`, the minimum inhibitory concentration (MIC) was 37.2 µM (≈ 8.01 µg/mL) in assay [1], 37.2 µM in assay [2] and 37.2 µM (≈ 8.01 µg/mL) in assay [3].

As to `O=[N+]([O-])c1ccccc1-c1nnc(-c2ccncc2)o1`, the MIC worked out at 29.9 µM (≈ 8.01 µg/mL) in assay [1], 29.9 µM in assay [2] and 29.9 µM (≈ 8.01 µg/mL) in assay [3].

With `COc1cc(-c2nnc(-c3ccncc3)o2)cc(OC)c1OC`, the MIC in assay [1] is 28.2 µM (≈ 8.85 µg/mL); in assay [2], 28.2 µM; in assay [3] it was 14.1 µM (≈ 4.42 µg/mL).

With `c1ccc(-c2nnc(-c3ccncc3)o2)cc1`, the values for the MIC in assay [1], in assay [2] and in assay [3] were 35.9 µM (≈ 8.01 µg/mL), 35.9 µg/mL and 35.9 µM (≈ 8.01 µg/mL), respectively.

For the compound `CN[C@@H]1[C@H](O[C@H]2[C@H](O[C@H]3[C@H](O)[C@@H](O)[C@H](N=C(N)N)[C@@H](O)[C@@H]3N=C(N)N)O[C@@H](C)[C@]2(O)C=O)O[C@@H](CO)[C@H](O)[C@H]1O` (stereo in doubt) [STREPTOMYCIN], the MIC in assay [1] amounted to 55 µM (≈ 32 µg/mL); in assay [2], 6.87 µM; in assay [3] it was 55 µM (≈ 32 µg/mL).

As to `CC[C@@H](CO)NCCN[C@@H](CC)CO` [ETHAMBUTOL], the minimum inhibitory concentration (MIC) in assay [3] came to 78.3 µM (≈ 16 µg/mL).

As to `NNC(=O)c1ccncc1` [ISONIAZID], the MIC in assay [1] worked out at 58.4 µM (≈ 8.01 µg/mL); in assay [2], 29.2 µM; in assay [3], 29.2 µM (≈ 4 µg/mL).

`CO[C@H]1/C=C/O[C@@]2(C)Oc3c(C)c(O)c4c(O)c(c(/C=N/N5CCN(C)CC5)c(O)c4c3C2=O)NC(=O)/C(C)=C\C=C\[C@H](C)[C@H](O)[C@@H](C)[C@@H](O)[C@@H](C)[C@H](OC(C)=O)[C@@H]1C` [RIFAMPIN]: the MIC in assay [1] was determined as 122 µM (≈ 100 µg/mL); in assay [2] it was 0.94 µM; in assay [3] it was 3.79 µM (≈ 3.12 µg/mL).
